Active and inactive are the calls of the source. The rule behind the calls is not given here.
Experiments:
[1] = target: D(2) dopamine receptor (Homo sapiens) (UniProt P14416); assay: (§1) Antagonist activity at human Gi/o-coupled DRD2L expressed in CHOK1 cells assessed as inhibition in dopamine-induced beta-arrestin 2 recruitment at 20 uM incubated for 30 mins followed by dopamine addition and measured after 90 or 180 mins by pathhunter beta-arrestin assay relative to control; type: cell-based
Procedure, shortened: (§2)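 PathHunter beta-arrestin recruitment, antagonist mode, run at DiscoverX. Cells seeded and held at 37 °C, then preincubated with test sample for 30 min at 37 °C or room temperature (1% vehicle). Agonist then added at EC80 for 90 or 180 min. IC50 comes from concentration–response runs in the same format.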

Mus musculus [2] = assay: Suppression of drug-induced cocaine-seeking behavior in C57BL/6J mouse assessed as reduction in morphine-conditioned place preference at 60 nmol, icv administered 20 mins prior to behavioral morphine addition measured twice weekly for 7 weeks; type: functional, organism-based; conditions: in the assay text read “morphine-seeking” for “cocaine-seeking”
Procedure, shortened: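 Male C57BL/6J mice, 7–11 weeks, 20–33 g. Three-compartment counterbalanced place conditioning. Test agent given i.c.v. in 10% Solutol HS 15/90% saline, 20 min before morphine (10 mg/kg i.p., in 0.9% saline). Mice then confined 40 min in the paired outer chamber. Saline i.p. conditioning in the opposite chamber followed 4 h later. Preference was scored in a 30 min automated test. n = 16–30/group; two-way ANOVA with Tukey post hoc.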

[3] = target: T1, Prolactin-releasing peptide receptor (Homo sapiens) (UniProt P49683); assay: as §1, with “Gq-coupled PRLHR” for “Gi/o-coupled DRD2L”, “prolactin releasing peptide (1 to 31)-induced” for “dopamine-induced”, “prolactin releasing peptide (1 to 31)” for “dopamine”; type: cell-based; procedure, shortened: as §2
T1 sequence (whole entry): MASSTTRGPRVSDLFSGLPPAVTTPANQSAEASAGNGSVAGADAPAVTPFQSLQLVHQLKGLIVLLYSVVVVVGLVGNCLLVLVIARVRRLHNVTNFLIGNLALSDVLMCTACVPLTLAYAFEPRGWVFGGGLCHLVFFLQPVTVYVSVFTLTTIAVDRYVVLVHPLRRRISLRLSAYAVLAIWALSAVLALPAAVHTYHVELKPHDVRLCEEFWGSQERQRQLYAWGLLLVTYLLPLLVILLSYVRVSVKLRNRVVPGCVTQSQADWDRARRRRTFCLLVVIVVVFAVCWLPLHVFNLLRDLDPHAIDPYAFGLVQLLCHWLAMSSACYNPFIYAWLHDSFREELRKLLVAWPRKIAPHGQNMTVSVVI

Prostacyclin receptor = Prostacyclin receptor (Homo sapiens, UniProt P43119); assay: Antagonist activity at human Gs-coupled PTGIR assessed as inhibition in beraprost-induced beta-arrestin 2 recruitment at 20 uM incubated for 30 mins followed by beraprost- addition and measured after 90 or 180 mins by pathhunter beta-arrestin assay relative to control; procedure, shortened: as §2
Sequence of Prostacyclin receptor (P43119 whole entry): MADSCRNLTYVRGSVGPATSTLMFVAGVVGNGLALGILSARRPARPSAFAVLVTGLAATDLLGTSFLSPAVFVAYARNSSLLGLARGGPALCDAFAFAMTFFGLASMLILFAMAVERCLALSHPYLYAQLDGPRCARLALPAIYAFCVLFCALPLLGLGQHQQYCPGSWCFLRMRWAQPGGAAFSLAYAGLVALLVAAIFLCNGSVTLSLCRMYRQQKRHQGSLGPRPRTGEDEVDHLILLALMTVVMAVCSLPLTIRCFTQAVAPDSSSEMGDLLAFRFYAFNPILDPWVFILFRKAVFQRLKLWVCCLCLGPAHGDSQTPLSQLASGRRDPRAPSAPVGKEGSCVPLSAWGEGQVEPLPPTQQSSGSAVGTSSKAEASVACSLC

[4] = Toxicity in C57BL/6J mouse at 60 nmol, icv measured for 2 days by conditioned place preference test; conditions: in vivo, icv_or_intrathecal, 48 h
[5] = target: Histamine H1 receptor (Homo sapiens) (UniProt P35367); conditions: at 20 µM
Sequence of Histamine H1 receptor (Homo sapiens) (P35367 whole entry): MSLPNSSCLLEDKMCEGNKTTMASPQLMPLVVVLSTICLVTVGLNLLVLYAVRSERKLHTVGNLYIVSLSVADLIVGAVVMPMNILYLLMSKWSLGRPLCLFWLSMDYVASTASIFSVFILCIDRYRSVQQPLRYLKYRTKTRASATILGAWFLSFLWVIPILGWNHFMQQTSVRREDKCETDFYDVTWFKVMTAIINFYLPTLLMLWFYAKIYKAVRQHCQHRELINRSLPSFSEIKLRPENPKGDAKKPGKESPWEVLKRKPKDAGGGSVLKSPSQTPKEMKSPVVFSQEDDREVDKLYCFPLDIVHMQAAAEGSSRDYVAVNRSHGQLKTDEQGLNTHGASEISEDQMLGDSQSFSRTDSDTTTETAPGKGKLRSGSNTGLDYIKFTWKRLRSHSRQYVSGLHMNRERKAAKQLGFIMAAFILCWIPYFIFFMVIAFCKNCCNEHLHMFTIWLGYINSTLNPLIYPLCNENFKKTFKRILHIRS

[6] = target: C-C chemokine receptor type 8 (Homo sapiens, UniProt P51685); assay: (§3) Antagonist activity at human CCR8 expressed in CHOK1 cells assessed as inhibition in CCL1-induced beta-arrestin 2 recruitment at 20 uM incubated for 30 mins followed by CCL1 addition and measured after 90 or 180 mins by pathhunter beta-arrestin assay relative to control; type: cell-based; procedure, shortened: as §2
Sequence of C-C chemokine receptor type 8 (P51685 whole entry): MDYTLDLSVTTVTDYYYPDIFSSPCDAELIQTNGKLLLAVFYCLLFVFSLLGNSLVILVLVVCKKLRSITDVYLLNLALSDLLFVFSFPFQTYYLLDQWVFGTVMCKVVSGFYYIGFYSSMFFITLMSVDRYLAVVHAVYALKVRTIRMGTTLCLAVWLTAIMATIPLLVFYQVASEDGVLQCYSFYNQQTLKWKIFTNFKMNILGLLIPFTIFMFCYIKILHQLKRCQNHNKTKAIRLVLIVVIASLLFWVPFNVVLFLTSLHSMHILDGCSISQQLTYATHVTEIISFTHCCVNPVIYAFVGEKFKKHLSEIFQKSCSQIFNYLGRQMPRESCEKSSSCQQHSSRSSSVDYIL

[7] = Stability of compound in pH 4.88 HCl aqueous solution assessed as parent compound remaining at 0.026 mmol measured after 24 hrs; type: physicochemical; conditions: read-out: Stability
Procedure, shortened: (§4)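 Acid stability: compound held 24 h at 37 °C in acidic aqueous media at pH 2.0 or pH 4.88. Percent recovery of parent compound was measured.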

[8] = target: T2, Neuropeptide S receptor (Homo sapiens) (UniProt Q6W5P4); assay: as §3, with “Gq-coupled NPSR1b” for “CCR8”, “human U2OS” for “CHOK1”, “neuropeptide S-induced” for “CCL1-induced”, “neuropeptide S” for “CCL1”; type: cell-based; procedure, shortened: as §2
T2 sequence (whole entry): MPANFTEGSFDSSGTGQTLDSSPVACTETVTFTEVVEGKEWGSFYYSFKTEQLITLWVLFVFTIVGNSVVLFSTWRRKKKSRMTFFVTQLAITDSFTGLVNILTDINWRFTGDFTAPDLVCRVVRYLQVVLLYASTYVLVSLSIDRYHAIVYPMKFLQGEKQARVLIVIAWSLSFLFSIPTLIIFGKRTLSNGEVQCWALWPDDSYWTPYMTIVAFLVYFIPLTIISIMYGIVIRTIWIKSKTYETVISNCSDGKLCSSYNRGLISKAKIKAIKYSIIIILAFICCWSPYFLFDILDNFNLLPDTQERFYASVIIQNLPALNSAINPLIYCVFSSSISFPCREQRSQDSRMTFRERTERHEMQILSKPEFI

Mus musculus [9] = assay: Suppression of drug-induced morphine-seeking behavior in C57BL/6J mouse assessed as reduction in stress-induced reinstatement of morphine-CPP at 60 nmol, icv administered 15 mins prior to testing by forced swim test
Cannabinoid receptor 2 = Cannabinoid receptor 2 (Homo sapiens, UniProt P34972); assay: Antagonist activity at human Gi/o-coupled CNR2 expressed in CHOK1 cells assessed as inhibition in CP55940-induced beta-arrestin 2 recruitment at 20 uM incubated for 30 mins followed by CP55940 addition and measured after 90 or 180 mins by pathhunter beta-arrestin assay relative to control; type: cell-based; procedure, shortened: as §2
Sequence of Cannabinoid receptor 2 (P34972 whole entry): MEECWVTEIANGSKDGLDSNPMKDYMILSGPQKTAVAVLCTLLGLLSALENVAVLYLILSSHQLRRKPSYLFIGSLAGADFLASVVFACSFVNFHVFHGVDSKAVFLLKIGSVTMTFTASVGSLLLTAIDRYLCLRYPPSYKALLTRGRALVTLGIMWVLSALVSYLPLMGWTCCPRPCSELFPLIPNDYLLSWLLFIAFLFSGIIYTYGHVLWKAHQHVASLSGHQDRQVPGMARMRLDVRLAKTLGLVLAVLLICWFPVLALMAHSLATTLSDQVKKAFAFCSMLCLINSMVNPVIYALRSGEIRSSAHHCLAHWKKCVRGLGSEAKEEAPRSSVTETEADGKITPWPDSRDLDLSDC

[10] = target: T3, Orexin receptor type 2 (Homo sapiens) (UniProt O43614); assay: Antagonist activity at human Gq-coupled HCRTR2 expressed in CHOK1 cells assessed as inhibition in Orexin A-induced beta-arrestin 2 recruitment at 20 uM incubated for 30 mins followed by Orexin A addition and measured after 90 or 180 mins by pathhunter beta-arrestin assay relative to control; type: cell-based; procedure, shortened: as §2
T3 sequence (whole entry): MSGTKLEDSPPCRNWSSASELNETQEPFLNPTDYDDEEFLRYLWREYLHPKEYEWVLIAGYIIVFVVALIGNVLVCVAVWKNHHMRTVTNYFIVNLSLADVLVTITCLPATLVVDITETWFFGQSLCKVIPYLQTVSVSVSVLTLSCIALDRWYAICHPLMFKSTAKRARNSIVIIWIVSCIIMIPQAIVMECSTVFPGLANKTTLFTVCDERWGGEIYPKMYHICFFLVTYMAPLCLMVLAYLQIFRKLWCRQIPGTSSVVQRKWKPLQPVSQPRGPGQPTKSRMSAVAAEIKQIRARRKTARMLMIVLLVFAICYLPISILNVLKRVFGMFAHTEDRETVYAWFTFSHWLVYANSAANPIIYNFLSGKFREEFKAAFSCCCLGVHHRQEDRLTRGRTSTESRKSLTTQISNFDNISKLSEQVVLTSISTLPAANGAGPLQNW

[11] = Toxicity in C57BL/6J mouse assessed as induction of behavioral changes at 60 nmol, icv; conditions: in vivo, icv_or_intrathecal
[12] = Stability of compound in pH 2.0 HCl aqueous solution assessed as parent compound remaining at 0.025 mmol measured after 24 hrs; type: physicochemical; conditions: read-out: Stability; procedure, shortened: as §4

Sequence of D(2) dopamine receptor (Homo sapiens) (P14416 whole entry): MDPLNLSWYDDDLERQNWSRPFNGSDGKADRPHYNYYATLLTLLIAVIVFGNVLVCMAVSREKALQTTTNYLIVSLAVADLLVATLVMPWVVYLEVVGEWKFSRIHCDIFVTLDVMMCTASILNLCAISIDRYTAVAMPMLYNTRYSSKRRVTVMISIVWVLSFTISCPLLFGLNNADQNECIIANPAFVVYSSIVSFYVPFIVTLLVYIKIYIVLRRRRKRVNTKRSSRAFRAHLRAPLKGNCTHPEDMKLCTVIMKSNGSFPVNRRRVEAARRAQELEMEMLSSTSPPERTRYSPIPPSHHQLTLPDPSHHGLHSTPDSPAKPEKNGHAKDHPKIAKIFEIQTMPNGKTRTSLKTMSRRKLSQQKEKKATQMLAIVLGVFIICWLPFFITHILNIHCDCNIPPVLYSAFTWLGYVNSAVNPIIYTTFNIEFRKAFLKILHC

Question: Which inhibition [1] does the source give for `CC[C@@]12CCCN3CCc4c([nH]c5ccccc45)[C@]31N(Cc1cn(Cc3ccccc3)nn1)C(=O)C2` here?
Answer: Its inhibition is 15%.

Question: And the Activity (Mus musculus [2])?
Answer: The Activity was “Active”.

Question: And the inhibition [3]?
Answer: Its inhibition is 59%.

Question: What about the inhibition (Prostacyclin receptor) of the same molecule?
Answer: The inhibition was 75%.

Question: What about the Activity [4] of the same molecule?
Answer: Its Activity is “Non-Toxic”.

Question: What about the inhibition [5] of the same molecule?
Answer: Its inhibition is 17%.

Question: And the inhibition [6]?
Answer: The inhibition was 59%.

Question: And the remaining at 24 h, 0.026 mmol [7]?
Answer: Its remaining at 24 h, 0.026 mmol is 99.2%.

Question: What about the inhibition [8] of the same molecule?
Answer: Its inhibition is 30%.

Question: And the Activity (Mus musculus [9])?
Answer: Its Activity is “Active”.

Question: And the inhibition (Cannabinoid receptor 2)?
Answer: The inhibition was 60%.

Question: And the inhibition [10]?
Answer: The inhibition was 80%.

Question: What about the Activity [11] of the same molecule?
Answer: The Activity was “Non-Toxic”.

Question: What about the remaining at 24 h, 0.025 mmol [12] of the same molecule?
Answer: Its remaining at 24 h, 0.025 mmol is 92.1%.

— ChEMBL document CHEMBL4342456, “Preventing Morphine-Seeking Behavior through the Re-Engineering of Vincamine's Biological Activity” (J Med Chem, 2020)
